Reference: ChEMBL document CHEMBL4715736, “Identification of anticancer agents based on the thieno[2,3-b]pyridine and 1H-pyrazole molecular scaffolds” (2016)

Tests used:
Assay type in all cases: functional
[1] = tested on: OVCAR-4; test: Growth inhibition of human OVCAR-4 cells incubated for 48 hrs by sulforhodamine B assay; conditions: for CC50: read-out: LC50 (the source's name)
In short: (§1)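 NCI DTP 60-line human tumour panel. Dose-response curves were run only for ligands active in the initial 10 µM screen. GI50 (concentration giving 50% of maximal inhibition of proliferation) and TGI (concentration giving total growth inhibition) were derived from these curves.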

[2] = tested on: CCRF-CEM; test: Growth inhibition of human CCRF-CEM cells assessed as cell growth at 100 uM incubated for 48 hrs by sulforhodamine B assay relative to control; conditions: read-out: Activity
In short: (§2)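 NCI Developmental Therapeutics Program NCI60 panel. Compounds that were active in the 10 µM one-dose screen went on to dose–response testing. Growth at each concentration is expressed relative to untreated control (100%). GI50 (concentration giving 50% of maximal inhibition of proliferation) and TGI (concentration giving total growth inhibition) were derived from the curves.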

[3] = tested on: OVCAR-3; test: Growth inhibition of human OVCAR-3 cells assessed as cell growth at 0.1 uM incubated for 48 hrs by sulforhodamine B assay relative to control; conditions: read-out: Activity
[4] = tested on: SNB-75; test: Growth inhibition of human SNB-75 cells incubated for 48 hrs by sulforhodamine B assay; in short: as §1
[5] = tested on: HT-29; test: Growth inhibition of human HT-29 cells assessed as cell growth at 1 uM incubated for 48 hrs by sulforhodamine B assay relative to control; conditions: read-out: Activity
[6] = tested on: RPMI-8226; test: Growth inhibition of human RPMI-8226 cells incubated for 48 hrs by sulforhodamine B assay; in short: as §1
[7] = tested on: SN12C; test: Growth inhibition of human SN12C cells incubated for 48 hrs by sulforhodamine B assay; conditions: for CC50: read-out: LC50 (the source's name); in short: as §1
[8] = tested on: MDA-MB-231; test: Growth inhibition of human MDA-MB-231 cells assessed as cell growth at 0.1 uM incubated for 48 hrs by sulforhodamine B assay relative to control; conditions: read-out: Activity
[9] = tested on: SNB-75; test: Growth inhibition of human SNB-75 cells assessed as cell growth at 0.01 uM incubated for 48 hrs by sulforhodamine B assay relative to control; conditions: read-out: Activity
[10] = tested on: OVCAR-8; test: Growth inhibition of human OVCAR-8 cells assessed as cell growth at 100 uM incubated for 48 hrs by sulforhodamine B assay relative to control; conditions: read-out: Activity
[11] = tested on: BT-549; test: Growth inhibition of human BT-549 cells incubated for 48 hrs by sulforhodamine B assay; conditions: for CC50: read-out: LC50 (the source's name); in short: as §2
[12] = tested on: SF-295; test: Growth inhibition of human SF-295 cells assessed as cell growth at 0.1 uM incubated for 48 hrs by sulforhodamine B assay relative to control; conditions: read-out: Activity
[13] = tested on: SK-MEL-5; test: Growth inhibition of human SK-MEL-5 cells assessed as cell growth at 0.1 uM incubated for 48 hrs by sulforhodamine B assay relative to control; conditions: read-out: Activity
[14] = tested on: NCI-H322M; test: Growth inhibition of human NCI-H322M cells assessed as cell growth at 0.1 uM incubated for 48 hrs by sulforhodamine B assay relative to control; conditions: read-out: Activity
[15] = tested on: NCI-H23; test: Growth inhibition of human NCI-H23 cells assessed as cell growth at 0.01 uM incubated for 48 hrs by sulforhodamine B assay relative to control; conditions: read-out: Activity
[16] = tested on: SK-MEL-28; test: Growth inhibition of human SK-MEL-28 cells assessed as cell growth at 0.01 uM incubated for 48 hrs by sulforhodamine B assay relative to control; conditions: read-out: Activity
[17] = tested on: SK-MEL-2; test: Growth inhibition of human SK-MEL-2 cells assessed as cell growth at 0.01 uM incubated for 48 hrs by sulforhodamine B assay relative to control; conditions: read-out: Activity
[18] = tested on: SF-539; test: Growth inhibition of human SF-539 cells assessed as cell growth at 0.01 uM incubated for 48 hrs by sulforhodamine B assay relative to control; conditions: read-out: Activity
[19] = tested on: CAKI-1; test: Growth inhibition of human CAKI-1 cells assessed as cell growth at 0.01 uM incubated for 48 hrs by sulforhodamine B assay relative to control; conditions: read-out: Activity; in short: as §2
[20] = tested on: UACC-257; test: Growth inhibition of human UACC-257 cells incubated for 48 hrs by sulforhodamine B assay; in short: as §1
[21] = tested on: OVCAR-4; test: Growth inhibition of human OVCAR-4 cells assessed as cell growth at 0.01 uM incubated for 48 hrs by sulforhodamine B assay relative to control; conditions: read-out: Activity
[22] = tested on: UO-31; test: Growth inhibition of human UO-31 cells assessed as cell growth at 100 uM incubated for 48 hrs by sulforhodamine B assay relative to control; conditions: read-out: Activity
[23] = tested on: OVCAR-5; test: Growth inhibition of human OVCAR-5 cells assessed as cell growth at 100 uM incubated for 48 hrs by sulforhodamine B assay relative to control; conditions: read-out: Activity
[24] = tested on: HCT-116; test: Growth inhibition of human HCT-116 cells assessed as cell growth at 100 uM incubated for 48 hrs by sulforhodamine B assay relative to control; conditions: read-out: Activity
[25] = tested on: UACC-62; test: Growth inhibition of human UACC-62 cells assessed as cell growth at 0.01 uM incubated for 48 hrs by sulforhodamine B assay relative to control; conditions: read-out: Activity
[26] = tested on: OVCAR-8; test: Growth inhibition of human OVCAR-8 cells assessed as cell growth at 0.1 uM incubated for 48 hrs by sulforhodamine B assay relative to control; conditions: read-out: Activity
[27] = tested on: RXF 393; test: Growth inhibition of human RXF 393 cells assessed as cell growth at 0.01 uM incubated for 48 hrs by sulforhodamine B assay relative to control; conditions: read-out: Activity
[28] = tested on: HOP-92; test: Growth inhibition of human HOP-92 cells assessed as cell growth at 0.01 uM incubated for 48 hrs by sulforhodamine B assay relative to control; conditions: read-out: Activity
[29] = tested on: SW-620; test: Growth inhibition of human SW-620 cells assessed as cell growth at 0.1 uM incubated for 48 hrs by sulforhodamine B assay relative to control; conditions: read-out: Activity
[30] = tested on: MDA-MB-231; test: Growth inhibition of human MDA-MB-231 cells assessed as cell growth at 1 uM incubated for 48 hrs by sulforhodamine B assay relative to control; conditions: read-out: Activity
[31] = tested on: RXF 393; test: Growth inhibition of human RXF 393 cells assessed as cell growth at 0.1 uM incubated for 48 hrs by sulforhodamine B assay relative to control; conditions: read-out: Activity
[32] = tested on: NCI/ADR-RES; test: Growth inhibition of human NCI/ADR-RES cells incubated for 48 hrs by sulforhodamine B assay; conditions: for CC50: read-out: LC50 (the source's name)
In short: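 NCI60 panel at the NCI Developmental Therapeutics Program. Only compounds active in the 10 µM screen went to dose-response testing. GI50, the concentration giving 50% of maximal inhibition of proliferation, and TGI, the concentration giving total growth inhibition, were derived from the dose-response curves.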

[33] = tested on: HCC 2998; test: Growth inhibition of human HCC 2998 cells assessed as cell growth at 0.1 uM incubated for 48 hrs by sulforhodamine B assay relative to control; conditions: read-out: Activity; in short: as §2
[34] = tested on: SW-620; test: Growth inhibition of human SW-620 cells assessed as cell growth at 100 uM incubated for 48 hrs by sulforhodamine B assay relative to control; conditions: read-out: Activity

SMILES: Nc1c(C(=O)Nc2ccccc2)sc2nc3c(cc12)CN(Cc1ccccc1)CC3
- GI50 [1]: 1.97 µM
- TGI [1]: 23.1 µM
- CC50 [1]: > 100 µM
- growth at 100 µM [2]: 36%
- growth at 0.1 µM [3]: 100%
- GI50 [4]: 1.32 µM
- TGI [4]: 3.5 µM
- growth at 1 µM [5]: 101%
- GI50 [6]: 55.8 µM
- LC50 [6]: > 100 µM
- TGI [6]: > 100 µM
- GI50 [7]: 65.7 µM
- TGI [7]: > 100 µM
- CC50 [7]: > 100 µM
- growth at 0.1 µM [8]: 100%
- growth at 0.01 µM [9]: 91%
- growth at 100 µM [10]: 18%
- GI50 [11]: 16.8 µM
- TGI [11]: 92.3 µM
- CC50 [11]: > 100 µM
- growth at 0.1 µM [12]: 90%
- growth at 0.1 µM [13]: 100%
- growth at 0.1 µM [14]: 93%
- growth at 0.01 µM [15]: 97%
- growth at 0.01 µM [16]: 100%
- growth at 0.01 µM [17]: 96%
- growth at 0.01 µM [18]: 96%
- growth at 0.01 µM [19]: 93%
- GI50 [20]: 52.8 µM
- LC50 (concentration killing 50% of cells) [20]: > 100 µM
- TGI [20]: > 100 µM
- growth at 0.01 µM [21]: 101%
- growth at 100 µM [22]: 32%
- growth at 100 µM [23]: 66%
- growth at 100 µM [24]: 17%
- growth at 0.01 µM [25]: 95%
- growth at 0.1 µM [26]: 101%
- growth at 0.01 µM [27]: 96%
- growth at 0.01 µM [28]: 92%
- growth at 0.1 µM [29]: 97%
- growth at 1 µM [30]: 92%
- growth at 0.1 µM [31]: 94%
- GI50 [32]: 16.3 µM
- TGI [32]: > 100 µM
- CC50 [32]: > 100 µM
- growth at 0.1 µM [33]: 97%
- growth at 100 µM [34]: 23%

SMILES: CN1CCc2nc3sc(C(N)=O)c(N)c3c(-c3cccs3)c2C1
- GI50 [1]: 7.38 µM
- TGI [1]: > 100 µM
- CC50 [1]: > 100 µM
- growth at 100 µM [2]: 7%
- growth at 0.1 µM [3]: 99%
- GI50 [4]: 2.81 µM
- LC50 [4]: > 100 µM
- TGI [4]: 8.03 µM
- growth at 1 µM [5]: 91%
- GI50 [6]: 4.41 µM
- LC50 [6]: > 100 µM
- TGI [6]: > 100 µM
- GI50 [7]: 2.69 µM
- TGI [7]: > 100 µM
- CC50 [7]: > 100 µM
- growth at 0.1 µM [8]: 109%
- growth at 0.01 µM [9]: 95%
- growth at 100 µM [10]: 5%
- GI50 [11]: 3.26 µM
- TGI [11]: 35.5 µM
- CC50 [11]: > 100 µM
- growth at 0.1 µM [12]: 103%
- growth at 0.1 µM [13]: 91%
- growth at 0.1 µM [14]: 102%
- growth at 0.01 µM [15]: 97%
- growth at 0.01 µM [16]: 106%
- growth at 0.01 µM [17]: 107%
- growth at 0.01 µM [18]: 102%
- growth at 0.01 µM [19]: 95%
- GI50 [20]: 4 µM
- LC50 (concentration killing 50% of cells) [20]: > 100 µM
- TGI [20]: > 100 µM
- growth at 0.01 µM [21]: 110%
- growth at 100 µM [22]: 6%
- growth at 100 µM [24]: 3%
- growth at 0.01 µM [25]: 99%
- growth at 0.1 µM [26]: 96%
- growth at 0.01 µM [27]: 97%
- growth at 0.01 µM [28]: 127%
- growth at 0.1 µM [29]: 110%
- growth at 1 µM [30]: 97%
- growth at 0.1 µM [31]: 85%
- GI50 [32]: 3.69 µM
- TGI [32]: 98.8 µM
- CC50 [32]: > 100 µM
- growth at 0.1 µM [33]: 99%
- growth at 100 µM [34]: 3%

SMILES: CCc1cccc(C)c1NC(=O)c1sc2nc3c(cc2c1N)C(=O)CCC3
- GI50 [1]: 0.01 µM
- TGI [1]: > 100 µM
- CC50 [1]: > 100 µM
- growth at 100 µM [2]: -11%
- growth at 0.1 µM [3]: 104%
- GI50 [4]: 0.212 µM
- LC50 [4]: > 100 µM
- GI50 [6]: 0.0141 µM
- LC50 [6]: > 100 µM
- TGI [6]: ≥ 100 µM
- GI50 [7]: 0.0104 µM
- TGI [7]: > 100 µM
- CC50 [7]: > 100 µM
- growth at 0.1 µM [8]: 100%
- growth at 0.01 µM [9]: 73%
- growth at 100 µM [10]: -2%
- growth at 0.1 µM [12]: 85%
- growth at 0.1 µM [13]: 89%
- growth at 0.1 µM [14]: 91%
- growth at 0.01 µM [15]: 99%
- growth at 0.01 µM [16]: 90%
- growth at 0.01 µM [18]: 89%
- growth at 0.01 µM [19]: 89%
- GI50 [20]: 0.185 µM
- LC50 (concentration killing 50% of cells) [20]: > 100 µM
- TGI [20]: 62.3 µM
- growth at 0.01 µM [21]: 89%
- growth at 100 µM [22]: 12%
- growth at 100 µM [23]: 30%
- growth at 100 µM [24]: 4%
- growth at 0.01 µM [25]: 96%
- growth at 0.1 µM [26]: 97%
- growth at 0.01 µM [27]: 84%
- growth at 0.01 µM [28]: 82%
- growth at 0.1 µM [29]: 91%
- growth at 1 µM [30]: 51%
- growth at 0.1 µM [31]: 74%
- GI50 [32]: 0.558 µM
- CC50 [32]: > 100 µM
- growth at 0.1 µM [33]: 100%
- growth at 100 µM [34]: 14%
